Assay results from ChEMBL document CHEMBL1145409, “New sst4/5-selective somatostatin peptidomimetics based on a constrained tryptophan scaffold” (J Med Chem, 2007).

What was measured:
[1] = target: Somatostatin receptor type 1 (Homo sapiens, UniProt P30872); assay: Displacement of [125I][Leu8-D-Trp22, Tyr25]-SRIF28 from human SST1 receptor
How it was run: (§1)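 Membrane pellets from CHO-K1 or CCL39 cells stably expressing the human receptor subtype, cut as 20 µm sections on slides for receptor autoradiography. Full displacement of [125I]-[Leu8,D-Trp22,Tyr25]-SRIF-28 by unlabeled compound at 0.1–1000 nmol/L, SRIF-28 run in parallel. Quantified by image analysis against calibrated isotope tissue standards to give IC50; mean ± SEM of 2–4 independent repetitions.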

[2] = target: Somatostatin receptor type 2 (Homo sapiens, UniProt P30874); assay: Displacement of [125I][Leu8-D-Trp22, Tyr25]-SRIF28 from human SST2 receptor; how it was run: as §1
[3] = target: Somatostatin receptor type 3 (Homo sapiens, UniProt P32745); assay: Displacement of [125I][Leu8-D-Trp22, Tyr25]-SRIF28 from human SST3 receptor; how it was run: as §1
[4] = target: Somatostatin receptor type 4 (Homo sapiens, UniProt P31391); assay: Displacement of [125I][Leu8-D-Trp22, Tyr25]-SRIF28 from human SST4 receptor; how it was run: as §1
[5] = target: T1, Somatostatin receptor type 5 (Homo sapiens, UniProt P35346); assay: Displacement of [125I][Leu8-D-Trp22, Tyr25]-SRIF28 from human SST5 receptor; how it was run: as §1
[6] = target: T1, Somatostatin receptor type 5; assay: Agonist activity at human SST5 receptor expressed in CHOK1 cells assessed as effect on forskolin-induced cAMP production; format: functional, cell-based, CHO-K1
How it was run: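 Stably transfected sst5 CHO-K1 cells preincubated 30 min at 37 °C in medium with 0.5 mM IBMX, then 30 min at 37 °C with 0.5 mM IBMX, with or without 10 µM forskolin and graded compound concentrations. Cells lysed; cAMP measured by scintillation proximity assay, expressed as % stimulation over nonstimulated level. EC50 from nonlinear regression of dose-response curves; three experiments, triplicate wells.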

Chain of Somatostatin receptor type 1 (P30872 whole entry): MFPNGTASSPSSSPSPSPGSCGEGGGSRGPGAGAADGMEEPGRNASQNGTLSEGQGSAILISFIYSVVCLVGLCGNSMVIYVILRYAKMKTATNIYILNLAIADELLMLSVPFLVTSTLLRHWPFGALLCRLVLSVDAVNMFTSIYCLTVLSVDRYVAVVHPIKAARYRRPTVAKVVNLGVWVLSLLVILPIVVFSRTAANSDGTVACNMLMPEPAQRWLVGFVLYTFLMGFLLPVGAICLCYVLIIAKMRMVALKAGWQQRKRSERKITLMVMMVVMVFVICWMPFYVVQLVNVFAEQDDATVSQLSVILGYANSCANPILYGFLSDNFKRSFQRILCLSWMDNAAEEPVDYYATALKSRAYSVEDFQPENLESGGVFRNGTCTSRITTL
T1 sequence (P35346 whole entry): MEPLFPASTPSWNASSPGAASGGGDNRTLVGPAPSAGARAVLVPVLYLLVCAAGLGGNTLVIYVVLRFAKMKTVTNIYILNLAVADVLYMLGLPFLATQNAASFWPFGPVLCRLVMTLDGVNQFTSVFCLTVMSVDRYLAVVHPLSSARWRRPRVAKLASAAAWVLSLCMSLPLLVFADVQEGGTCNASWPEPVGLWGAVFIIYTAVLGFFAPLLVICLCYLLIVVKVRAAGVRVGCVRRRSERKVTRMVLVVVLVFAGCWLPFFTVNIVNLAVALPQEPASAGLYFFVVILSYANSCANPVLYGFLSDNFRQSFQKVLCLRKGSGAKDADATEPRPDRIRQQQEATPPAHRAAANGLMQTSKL
Chain of Somatostatin receptor type 3 (P32745 whole entry): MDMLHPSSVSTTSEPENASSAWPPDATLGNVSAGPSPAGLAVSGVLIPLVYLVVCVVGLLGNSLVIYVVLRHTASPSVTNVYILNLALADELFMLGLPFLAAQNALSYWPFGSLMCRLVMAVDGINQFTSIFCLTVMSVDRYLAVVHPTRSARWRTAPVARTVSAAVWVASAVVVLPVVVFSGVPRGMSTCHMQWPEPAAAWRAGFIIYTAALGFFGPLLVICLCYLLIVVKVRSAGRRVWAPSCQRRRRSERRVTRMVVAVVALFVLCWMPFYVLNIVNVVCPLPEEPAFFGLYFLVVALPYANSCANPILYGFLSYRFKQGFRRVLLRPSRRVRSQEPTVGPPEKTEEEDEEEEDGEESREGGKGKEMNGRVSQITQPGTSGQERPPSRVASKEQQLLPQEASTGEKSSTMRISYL
Chain of Somatostatin receptor type 2 (P30874 whole entry): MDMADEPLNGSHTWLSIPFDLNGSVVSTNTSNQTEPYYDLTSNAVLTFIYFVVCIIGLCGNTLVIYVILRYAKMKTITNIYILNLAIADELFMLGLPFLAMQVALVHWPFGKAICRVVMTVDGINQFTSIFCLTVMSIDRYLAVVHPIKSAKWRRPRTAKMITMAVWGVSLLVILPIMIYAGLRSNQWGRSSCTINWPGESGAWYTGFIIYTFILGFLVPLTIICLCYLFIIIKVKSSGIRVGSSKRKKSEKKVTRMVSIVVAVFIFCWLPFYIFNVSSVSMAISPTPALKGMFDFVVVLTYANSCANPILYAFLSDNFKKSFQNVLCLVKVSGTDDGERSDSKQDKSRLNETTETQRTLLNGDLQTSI
Chain of Somatostatin receptor type 4 (P31391 whole entry): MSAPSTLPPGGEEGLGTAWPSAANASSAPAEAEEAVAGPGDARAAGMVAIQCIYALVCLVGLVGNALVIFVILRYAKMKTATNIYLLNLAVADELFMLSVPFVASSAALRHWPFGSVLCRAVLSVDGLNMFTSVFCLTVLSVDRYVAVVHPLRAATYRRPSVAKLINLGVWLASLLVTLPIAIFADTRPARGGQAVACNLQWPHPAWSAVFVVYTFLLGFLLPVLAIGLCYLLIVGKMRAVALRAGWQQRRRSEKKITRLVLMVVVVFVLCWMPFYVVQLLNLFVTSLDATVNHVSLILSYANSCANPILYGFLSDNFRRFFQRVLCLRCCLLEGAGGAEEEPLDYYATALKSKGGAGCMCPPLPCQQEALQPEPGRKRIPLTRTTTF

| IC50 [1] [nM] | IC50 [2] [nM] | IC50 [3] [nM] | IC50 [4] [nM] | IC50 [5] [nM] | EC50 [6] [nM] | Compound |
| --- | --- | --- | --- | --- | --- | --- |
| > 1000 | 357 | > 1000 | 129 | 318 |  | NCCCCCN1Cc2[nH]c3ccccc3c2C[C@@H](NC(=O)CC(c2ccccc2)c2ccccc2)C1=O |
| 233 | 83 | 251 | 3.3 | 1.2 | 13 | NCCCC[C@@H](C(=O)NCc1ccccc1)N1Cc2[nH]c3ccccc3c2C[C@@H](NC(=O)Cc2ccccc2)C1=O |
| 89 | 103 | 694 | 73 | 8 |  | NCCCC[C@@H](C(=O)NCc1ccccc1)N1Cc2[nH]c3ccccc3c2C[C@@H](NC(=O)CC(c2ccccc2)c2ccccc2)C1=O |
| > 1000 | > 1000 | > 1000 | 75 | 245 |  | NCCCCCN1Cc2[nH]c3ccccc3c2C[C@@H](NC(=O)Cc2ccccc2)C1=O |
